# High-throughput results deposited in PubChem BioAssay by several laboratories.
# ABCB1 block = inhibitors of human ABCB1 transporter, ABCG2 counter-screen. P08183. CCRF-Adr cells, JC-1 efflux, flow cytometry. inhibition, % at 6.6 µM. 190,000 compounds, 0.067% hits; in the data active means inhibition above about 40%;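 further: 0% = vehicle and 100% = reference inhibitor; higher value means more JC-1 retained so stronger ABCB1 efflux block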
# RBBP9 inh = human RBBP9 hydrolase inhibition | recombinant RBBP9, FP-Rh probe fluorescence polarization | O75884 | 220,000 compounds, 0.2% hits | inhibition, % at 7.94 µM;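 active means inhibition above the campaign mean of all tested compounds plus 3 SD, cut at about 14% in these data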;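 further: plate controls were DMSO wells with RBBP9 for no effect and wells lacking RBBP9 protein for full effect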
#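 Test system: recombinant human RBBP9; Timing: 30 min then 45 min, 25 °C; Detection: fluorescence polarization; Control set: RBBP9 with DMSO as uninhibited control, no-protein wells as full inhibition; Compound dosing: one concentration, 7.94 µM nominal, 0.794% DMSO; Probe or stimulus: FP-Rh activity-based probe, 375 nM before mixing.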
# ABCG2 block = human ABCG2 inhibition, ABCB1 as counter-screen. Q9UNQ0. IgMXP3 cells, JC-1 efflux, flow cytometry. inhibition, % at 6.6 µM. 190,000 compounds, 0.1% hits. AID 1325;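 active means inhibition above 80%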;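 further: 0% = DMSO and 100% = nicardipine control wells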
#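 Times: 10 min at 25 °C | Test system: Two drug-resistant human cell lines, ABCG2 and ABCB1 | Quantity: 3 million cells/mL final, two lines in 1:1 ratio | Signal: Flow cytometry, 530 nm JC-1 signal | Dosing: Compound at 6.6 µM | Controls: Nicardipine and DMSO wells | Reagent: JC-1 as fluorescent efflux pump substrate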
# EP2 antag = inhibitors of human EP2 prostaglandin E2 receptor; C6 glioma cells expressing human EP2, cAMP TR-FRET; cells stimulated with saturating PGE2; AID 1422; 260,000 compounds, 0.52% hits; P43116; inhibition, % at 25 µM;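 active means percent inhibition above 40 after rounding to a whole number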;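 further: rat C6 glioma host cells with rolipram phosphodiesterase inhibitor present; the protocol text gives 20 µM as final concentration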
# EP2 mod = modulators of human EP2 prostaglandin E2 receptor | induction, % at 25 µM | P43116 | AID 940 | 260,000 compounds, 0.83% hits | EP2-expressing cells, cAMP HTRF FRET, PGE2 co-stimulation;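 active means compounds whose cAMP rise, as percent of the full-agonist control response, exceeds 60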;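 further: rat C6 glioma line stably carrying human EP2 under a CMV promoter; the protocol text gives 20 µM as final concentration; 100% = response of wells given 1 µM PGE2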
# Starred values were filed as active, the others as inactive; . = no result given; ! = a repeat was not active. Rows were chosen to be rich in hits. Some 1.5% of all compounds tested hit in one or more screens of this group.
SMILES,ABCB1 block,RBBP9 inh,ABCG2 block,EP2 antag,EP2 mod
C=CCOc1cccc(C2C(C(=O)c3ccc(C)o3)=C(O)C(=O)N2Cc2cccnc2)c1 (configuration not stated),.,.,.,13,32
C=CCOc1nc(-c2ccccc2Cl)nc2ccccc12,.,0,.,6,63*
CSc1nc(Cc2ccccc2)nc2ccccc12,0,5,2,12,62*
COc1ccc(N2CC(C(=O)Nc3ccccc3F)CC2=O)cc1 (configuration not stated),.,.,.,12,-15
O=C(Cc1cc(=O)oc2cc(O)ccc12)NCC1CCC(C(=O)O)CC1 (configuration not stated),0,-6,0,12,64*
Cc1cc2n(n1)C(c1ccccc1)Nc1ccccc1-2 (configuration not stated),1,-8,7,8,64*!
Cc1ccc(NC2=C/C(=N\S(=O)(=O)c3cccs3)c3ccccc3C2=O)c(C)c1,4,9,1,44*,-36
CC(C)COC(=O)C(C)Nc1n[nH]c(=S)[nH]c1=O (configuration not stated),0,5,0,47*,-25
COc1ccc(/C=C/c2c(-c3cccc(C)c3)oc3ccc(N4CCOCC4)cc23)cc1,.,.,.,40*,.
Cc1cc(C)nc(SCC(=O)Nc2cc(Cl)ccc2C)n1,.,.,.,12,-57
COc1cccc2c1c(NC(=O)c1cc(C)on1)nn2C,.,-2,.,11,-15
CCn1nc(C)c(Br)c1C(=O)Sc1ccccc1Cl,.,-4,.,10,68*
COc1ccc(NC(=O)C2CC(=O)N(c3ccc(F)cc3)C2)cc1 (configuration not stated),.,.,.,10,-20
CCCCC1(C)OC(=O)C(=Cc2ccc(-c3ccc(Cl)c(C(=O)O)c3)o2)C(=O)O1 (configuration not stated),.,1,.,16,-2
c1ccc2sc(SCN(C3CCCCC3)C3CCCCC3)nc2c1,.,.,.,43*,21
CC(C)[C@@H](Cn1nc(-c2cccs2)ccc1=O)NC(=O)Cn1ncc2ccccc2c1=O,.,.,.,.,-21
CCN(CC)c1ccc(/C=N/Nc2nc3ccccc3[nH]2)c(O)c1,0,-1,1,61*,-56
O=C(c1ccco1)N1c2ccccc2Sc2ccccc21,1,2,41,44*,-2
CC(C)c1c(O)nc(SCC(=O)Nc2ccc(Cl)cc2)[nH]c1=O,.,.,.,5,-25
Cc1cc(-c2cccs2)c2c(n1)sc1c(=O)[nH]c(=O)[nH]c12,1,-9,5,47*,31
COc1cc(/C=C2\CC/C(=C\c3cc(OC)c(O)c(OC)c3)C2=O)cc(OC)c1O,-1,19*,-3,4,8
Cc1ccc(NCc2nnc(SCC(=O)Nc3cccc4ccccc34)n2C)cc1Cl,.,.,.,4,-91
CSc1nc(C)cc(Nc2ccc(O)c(CN3CCCCC3)c2)n1,.,.,.,45*,-1
COc1ccc(SN=C2C(C)=CC(=O)C=C2C)cc1,0,-4,1,4,-21
NS(=O)(=O)c1ccc(N=Nc2cc3ccccc3c(C(=O)O)c2O)cc1,.,.,.,45*,-7
SMILES,ABCB1 block,RBBP9 inh,ABCG2 block,EP2 antag,EP2 mod
COc1ccccc1NC(=O)CSc1nc(C2CCCCC2)nc2ccccc12,.,.,.,6,79*
COc1ccc(NC(=O)/C(C#N)=C\c2ccc(N3CCOCC3)o2)cc1,0,-1,2,13,-41
COc1ccc(NC(=S)Nc2ccc3nc(C)c(C)nc3c2)cc1,0,-5,0,10,-30
Cc1cccc(Oc2nc(-c3ccncc3)nc3ccccc23)c1,.,-8,.,5,71*
CSc1nc(-c2ccccc2)nc2c1COC(C)(C)C2,0,-6,1,12,64*
N#Cc1c(Cl)nc(SCc2ccccc2)nc1-c1ccccc1,0,-8,2,61*,16
CCCC(=O)N1c2cc(C)ccc2-c2c(ssc2=S)C1(C)C,.,.,.,7,67*
COc1ccccc1C1(NC(=O)CCn2nc(C)c(C)c2C)CCCC1,.,.,.,7,-13
CC(=O)c1ccc(N(C(=O)CS(=O)CC(=O)Nc2ccc(F)cc2)C(C(=O)NC2CCCCC2)c2cccs2)cc1 (configuration not stated),3,-11,1,5,13
CCOC(=O)c1ccccc1NC(=O)CSc1nc2ccccc2o1,0,1,6,4,61*
CCC(C)OC(=O)C1=C(C)NC2=C(C(=O)CC(c3ccc(OC)c(OC)c3)C2)C1c1ccc(C)o1 (configuration not stated),.,.,.,12,9
COc1ccc(NC(=S)Nc2ccc3nsnc3c2)cc1,-1,-4,-7,42*,-95
O=C(O)[C@@H](Cc1c[nH]c2ccccc12)C(=O)NO,.,.,.,13,15
CCn1nc(C)cc1C(=O)Sc1ccc(C)cc1,.,-12,.,5,-35
Cc1cc(-c2cnc(C)nc2C2CCN(C(=O)c3ccc4c(c3)OCCO4)CC2)on1,.,.,.,.,0
CC(C)C(=O)N1CCN(c2ccccc2NC(=O)c2cccnc2)CC1,.,.,.,12,-4
Clc1ccc(/C=C/c2nc(Cl)c(-c3ccc(Cl)cc3)c(Cl)n2)cc1,.,-9,.,43*!,18
CN1CCN(CC(=O)N2c3ccccc3Sc3cc4ccccc4cc32)CC1,.,.,.,45*,-10
CCc1ccccc1NC(=S)N(Cc1cccs1)Cc1cc2ccc(C)cc2[nH]c1=O,.,.,.,4,10
CC(=O)SC(C[N+](=O)[O-])c1cn(C(C)=O)c2ccccc12 (configuration not stated),0,3,-1,81*,-9
CCOC(=O)c1c(N)sc(=S)c2c1CCC2,-1,-5,-6,61*,5
C#CCn1cc(CN2CCc3c(nc(N4CCOCC4)[nH]c3=O)C2)c2ccccc21,.,.,.,11,-17
COc1cccc(-c2cc(C(F)(F)F)nc(N3CCOCC3)n2)c1,0,-2,1,6,35
CN1/C(=C/C(=O)c2ccc(Cl)cc2)Sc2cc3c(cc21)OCO3,0,-1,6,75*,-62
CC1(C)OC(=O)C(=CNc2cccc(O)c2)C(=O)O1,0,-3,0,15,10
COc1ccc(C2=NNC(c3cccnc3)=Nc3ccc(Cl)cc32)cc1,.,.,.,3,-43
Cc1ccc(/C=C/C(=O)NC(=S)Nc2ccc(S(=O)(=O)Nc3cc(C)on3)cc2)cc1,.,.,.,83*,-111
Clc1ccc2c(N3CCC(CCC4CCN(c5ncnc6cc(Cl)ccc56)CC4)CC3)ncnc2c1,.,.,.,52*,15
COC(=O)c1ccc(-c2ccco2)n1Cc1cc(C)ccc1C,0,-12,2,6,62*
